IC50 data for 23 compounds are collected here from ChEMBL document CHEMBL1153079, “Synthesis and biological evaluation of 3',4',5'-trimethoxychalcone analogues as inhibitors of nitric oxide production and tumor cell proliferation” (Bioorg Med Chem, 2009).

A value given as a limit tells only on which side of the number the result lay.

Holding throughout (assay type): functional, cell-based
The subject of one assay is HepG2. Briefly: Growth inhibition of human HepG2 cells after 48 hrs by MTT assay. The note with it: HepG2, 48 h. An outline of the steps: (§1)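 Cells were from ATCC and grown in RPMI-1640 with 10% fetal calf serum, antibiotics and L-glutamine. Growth was read by MTT after continuous compound exposure, against a DMSO vehicle control, up to a maximum of 100 µM. IC50 came from sigmoidal variable-slope dose–response curves. Triplicates were run in three independent experiments, reported as mean ± SD.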
(Tetrazolium assays rely on reduction of a dye to a coloured formazan, in cell work by metabolically active cells.)

The subject of assay [1] is Peritoneal macrophage cell. Kind of assay: Inhibition of nitric oxide production in LPS/IFN-gamma-stimulated BALB/c mouse peritoneal macrophages by Griess method. An outline of the steps:
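Murine peritoneal macrophages were stimulated with LPS (E. coli 055:B5) plus recombinant IFN-γ, and NO in the medium was measured with Griess reagent. Cell viability under the same conditions was checked by MTT. IC50 came from sigmoidal variable-slope dose–response curves. Triplicates were repeated three times (n = 9), reported as mean ± SD.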

The next assay concerns COLO 205. Kind of assay: Growth inhibition of human COLO205 cells after 48 hrs by MTT assay. The note with it: COLO 205, 48 h. The procedure, abridged:
as §1

In the case of `COc1ccc(/C=C/C(=O)c2cc(OC)c(OC)c(OC)c2)cc1O`, the results for the IC50 (with HepG2; in assay [1]; with COLO 205) were 10.6 µM, 1.3 µM and 11.2 µM, respectively.

Consider `COc1cc(C(=O)/C=C/c2ccc([N+](=O)[O-])cc2)cc(OC)c1OC`, for which the IC50 (in general, the concentration at which inhibition is half-maximal) in the assay on HepG2 is > 100 µM; in assay [1], 30 µM; in the assay on COLO 205, 43 µM.

Turning to `COc1cccc(/C=C/C(=O)c2cc(OC)c(OC)c(OC)c2)c1`, the results for the IC50 (with HepG2; in assay [1]; in the assay on COLO 205) were 1.8 µM, 0.3 µM and 2.2 µM, respectively.

`COc1cc(C(=O)/C=C/c2cccc(C=O)c2)cc(OC)c1OC`: the IC50 in the assay on HepG2 is > 100 µM; in assay [1], > 50 µM; in the assay with COLO 205, 22.5 µM.

With `COc1cc(C(=O)/C=C/c2cccc(O)c2)cc(OC)c1OC`, the IC50 in the assay on HepG2 worked out at 94 µM; in assay [1] it was 13.5 µM; with COLO 205, 49 µM.

In the case of `COc1cc(C(=O)/C=C/c2ccc(F)cc2)cc(OC)c1OC`, the IC50 came to 22 µM in the assay on HepG2, 17.6 µM in assay [1] and 25.7 µM in the assay with COLO 205.

Turning to `COc1cccc(/C=C/C(=O)c2cc(OC)c(OC)c(OC)c2)c1OC`, the figures for the IC50 (in the assay with HepG2; in assay [1]; in the assay on COLO 205) were 11.5 µM, 2.4 µM and 13.2 µM, respectively.

For the compound `COc1cc(/C=C/C(=O)c2cc(OC)c(OC)c(OC)c2)ccc1O`, the IC50 in the assay on HepG2 was > 100 µM; in assay [1], 0.3 µM; with COLO 205 it was > 100 µM.

For the compound `COc1cc(C(=O)/C=C/c2ccc(O)cc2)cc(OC)c1OC`, the concentration for half-maximal inhibition (IC50) is 16 µM with HepG2, 5 µM in assay [1] and 29.7 µM in the assay with COLO 205.

Regarding `COc1ccc(/C=C/C(=O)c2cc(OC)c(OC)c(OC)c2)cc1`, the IC50 was found to be 49.5 µM with HepG2, 7.6 µM in assay [1] and 46.4 µM in the assay with COLO 205.

With `COc1cc(/C=C/C(=O)c2cc(OC)c(OC)c(OC)c2)cc(OC)c1OC`, the IC50 was found to be 19.6 µM in the assay on HepG2, 2.8 µM in assay [1] and 19.2 µM in the assay on COLO 205.

For the compound `COc1cc(C(=O)/C=C/c2ccc(Br)cc2)cc(OC)c1OC`, the figures for the 50% inhibitory concentration (IC50) (with HepG2; in assay [1]; with COLO 205) were 80 µM, 20 µM and 22.5 µM, respectively.

In the case of `COc1cc(C(=O)/C=C/c2ccc(C)cc2)cc(OC)c1OC`, the IC50 with HepG2 was found to be 52 µM; in assay [1], 4.5 µM; in the assay with COLO 205, 41.5 µM.

In the case of `COc1cc(OC)c(OC)cc1/C=C/C(=O)c1cc(OC)c(OC)c(OC)c1`, the 50% inhibitory concentration (IC50) in the assay with HepG2 came to 16.1 µM; in assay [1], 4.6 µM; in the assay with COLO 205, 18.6 µM.

Regarding `COc1cc(C(=O)/C=C/c2ccc(N(C)C)cc2)cc(OC)c1OC`, the IC50 was 30 µM with HepG2, 27 µM in assay [1] and 75 µM in the assay on COLO 205.

On to `COc1ccc(/C=C/C(=O)c2cc(OC)c(OC)c(OC)c2)c(OC)c1`, for which the IC50 with HepG2 is > 100 µM; in assay [1], > 50 µM; in the assay with COLO 205 it was 82.5 µM.

On to `COc1cc(C(=O)/C=C/c2cc(O)ccc2O)cc(OC)c1OC`, for which the results for the IC50 (with HepG2; in assay [1]; in the assay with COLO 205) were > 100 µM, > 50 µM and > 100 µM, respectively.

On to `COc1cccc(/C=C/C(=O)c2cc(OC)c(OC)c(OC)c2)c1O`, for which the values for the IC50 (with HepG2; in assay [1]; with COLO 205) were 13.5 µM, 3 µM and 13 µM, respectively.

Take `COc1ccc(/C=C/C(=O)c2cc(OC)c(OC)c(OC)c2)cc1OC`: the figures for the IC50 (in the assay with HepG2; in assay [1]; with COLO 205) were 20.3 µM, 4.5 µM and > 100 µM, respectively.

In the case of `COc1cc(C(=O)/C=C/c2ccc(O)c(O)c2)cc(OC)c1OC`, the values for the IC50 (in the assay on HepG2; in assay [1]; in the assay with COLO 205) were 14.9 µM, 1.5 µM and 19.8 µM, respectively.

Turning to `COc1cc(C(=O)/C=C/c2ccc(C=O)cc2)cc(OC)c1OC`, the IC50 is > 100 µM in the assay with HepG2, > 50 µM in assay [1] and 68.8 µM in the assay on COLO 205.

In the case of `COc1cc(C(=O)/C=C/c2ccccc2C=O)cc(OC)c1OC`, the half-maximal inhibitory concentration (IC50) was > 100 µM in the assay on HepG2, 27 µM in assay [1] and 88 µM in the assay on COLO 205.

As to `COc1cc(C(=O)/C=C/c2cc([N+](=O)[O-])ccc2O)cc(OC)c1OC`, the IC50 in the assay with HepG2 was > 100 µM; in assay [1] it was 4.4 µM; with COLO 205 it was 76 µM.
